≈ marks a conversion by molar mass, not a printed value. Calls of active or inactive are those of the source. The rule behind the calls is not given here.
Assays:
Staphylococcus aureus [1] = test: Antimicrobial activity against methicillin-resistant Staphylococcus aureus ATCC 33592 after 16 hrs; type: functional; conditions: ATCC 33592, 16 h
[2] = test system: Staphylococcus epidermidis; test: Antimicrobial activity against methicillin-resistant Staphylococcus epidermidis RP62A after 16 hrs; type: functional
Enterococcus faecalis = test: Antimicrobial activity against Enterococcus faecalis ATCC 700802 after 16 hrs; type: functional; conditions: ATCC 700802, 16 h
In short: (§1)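 Broth microdilution: overnight cultures were reinoculated at 1:100, grown to mid-log phase, and diluted to 1 × 10^6 CFU/mL. Cells were mixed 1:1 with serial dilutions […] and incubated 16 h at 37 °C, then read at 600 nm. MIC is the lowest concentration with no growth. Repeated multiple times, in duplicate.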

Pseudomonas aeruginosa = test: Antimicrobial activity against Pseudomonas aeruginosa ATCC 27853 after 16 hrs; type: functional; conditions: ATCC 27853, 16 h; in short: as §1
Escherichia [3] = test: Antimicrobial activity against Escherichia ATCC 25922 after 16 hrs; type: functional; conditions: ATCC 25922, 16 h; in short: as §1
[4] = Induction of hemolysis in human RBCs incubated for 1 hr; type: cell-based, Erythrocyte; conditions: red blood cells
In short: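 Fresh K2EDTA human RBCs were washed in PBS until the supernatant was clear and diluted to a 5% v/v suspension. This was mixed with equal volumes of compound dilutions for 1 h at 37 °C, centrifuged, and supernatant absorbance read at 360 nm. Hemolysis was normalized between PBS (0%) and 2% Triton X-100 (100%) controls. At least three repeats, in duplicate.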

Staphylococcus aureus [5] = test: Induction of membrane disruption in methicillin-resistant Staphylococcus aureus ATCC 33592 at 10 ug/ml incubated for 2 hrs by DAPI and propidium iodide staining based fluorescence microscopy; type: functional, organism-based
In short: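 Mid-log bacteria treated with compound (10 μg/mL) at 37 °C for 2 h, pelleted, washed, stained with PI (5 μg/mL) then DAPI (10 μg/mL) for 15 min on ice; untreated cells as control; imaged by fluorescence microscopy under 100× oil immersion; PI uptake taken as membrane damage; three repeats.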

Escherichia [6] = test: Induction of membrane disruption in Escherichia ATCC 25922 at 10 ug/ml incubated for 2 hrs by DAPI and propidium iodide staining based fluorescence microscopy; type: functional, organism-based
In short: (§2)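 Mid-log bacteria were incubated with 10 μg/mL compound for 2 h at 37 °C, pelleted at 5000 g and washed. Staining used PI (5 μg/mL) then DAPI (10 μg/mL), 15 min on ice. Imaged by fluorescence microscopy with a 100× oil objective; untreated bacteria served as controls.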

Escherichia [7] = test: Induction of cell aggregation of Escherichia ATCC 25922 at 10 ug/ml incubated for 2 hrs by DAPI and propidium iodide staining based fluorescence microscopy; type: functional, organism-based; in short: as §2
Staphylococcus aureus [8] = test: Bactericidal activity against methicillin-resistant Staphylococcus aureus ATCC 33592 at 12.5 to 50 ug/ml measured after 30 mins by colony count based time-kill assay; type: functional, organism-based
In short: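 Time-kill: MRSA grown to mid-log in TSB, diluted to 10^6 CFU/mL, exposed to compound at several multiples of MIC for 10 min, 30 min, 1 h and 2 h; samples diluted 10^2–10^4-fold, plated on TSB agar, colonies counted after overnight 37 °C; viability plotted against time; three repeats.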

Escherichia [9] = test: Bactericidal activity against Escherichia ATCC 25922 at 25 and 50 ug/ml measured after 1 hr by colony count based time-kill assay; type: functional, organism-based
In short: (§3)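 Time-kill: MRSA and E. coli were grown to mid-log phase in TSB and diluted to 10^6 CFU/mL. Suspensions were exposed to several compound concentrations for 10 min, 30 min, 1 h and 2 h. Samples were diluted 10^2–10^4-fold, plated on TSB agar and incubated overnight at 37 °C. Colonies were counted and plotted against exposure time. Three repeats.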

Escherichia [10] = test: Bactericidal activity against Escherichia ATCC 25922 assessed as reduction bacterial colony count at 25 ug/ml measured after 10 mins to 2 hrs by colony count based time-kill assay; type: functional; in short: as §3
[11] = Stability in presence of 0.1 mg/ml pronase in 100 mM pH 7.8 ammonium bicarbonate buffer at 37 degC assessed as compound degradation after 18 hrs by HPLC method; type: physicochemical; conditions: pH 7.8, 18 h
In short: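 Compound or control peptide AcVQIVYK (1 mg/mL) was incubated 18 h at 37 °C with Pronase in ammonium bicarbonate. Mixtures were dried by speed-vac at 60 °C, redissolved in water and run on analytical RP-HPLC: 5–100% acetonitrile/0.1% TFA gradient over 40 min at 1 mL/min.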

N2a = test: Cytotoxicity against mouse N2a cells assessed as cell viability after 36 hrs by MTT assay

NCCCC[C@@H](CN(CC(N)=O)S(=O)(=O)CCN)NC(=O)CN(C[C@H](Cc1ccccc1)NC(=O)CN(C[C@H](Cc1ccccc1)NC(=O)CN(C[C@H](Cc1ccccc1)NC(=O)CN(C[C@H](CCCCN)NC(=O)CN(C[C@H](Cc1ccccc1)NC(=O)CN(C[C@H](Cc1ccccc1)NC(=O)CN(C[C@@H](N)Cc1ccccc1)S(=O)(=O)Cc1ccccc1)S(=O)(=O)CCN)S(=O)(=O)Cc1ccccc1)S(=O)(=O)CCN)S(=O)(=O)Cc1ccccc1)S(=O)(=O)CCN)S(=O)(=O)Cc1ccccc1
MIC (Staphylococcus aureus [1]): 2 µg/mL (≈ 0.785 µM) | MIC [2]: 2 µg/mL (≈ 0.785 µM) | MIC (Enterococcus faecalis): 2 µg/mL (≈ 0.785 µM) | MIC (Pseudomonas aeruginosa): 4 µg/mL (≈ 1.57 µM) | MIC (Escherichia [3]): 4 µg/mL (≈ 1.57 µM) | HC50 at 1 h [4]: 100 µg/mL | Activity (Staphylococcus aureus [5]): Active | Activity (Escherichia [6]): Active | Activity (Escherichia [7]): Active | Activity (Staphylococcus aureus [8]): Active | Activity (Escherichia [9]): Active | Activity (Escherichia [10]): 1 ×10⁵ CFU/ml | Stability [11]: Stable | EC50 (N2a): 120 µg/mL (≈ 47.1 µM)

— ChEMBL document CHEMBL3576840, “Helical Antimicrobial Sulfono-γ-AApeptides” (J Med Chem, 2015)
